Experimental data gathered from unrelated publications.
Lines come from different studies, so protocols differ.
Target: Sodium-dependent dopamine transporter (SLC6A3, Homo sapiens, UniProt Q01959)

| SMILES | effect on | mode | method | quantity | value |
| --- | --- | --- | --- | --- | --- |
| CN1[C@H]2CC[C@@H]1[C@@H](c1cc(-c3ccccc3)no1)[C@H](OC(c1ccc(F)cc1)c1ccc(F)cc1)C2 | ligand displacement |  | radioligand | Ki | 28 nM |
| CCC[C@@H](C(=O)c1ccc(C)cc1)N1CCCC1 | transporter uptake | inhibitor | radiometric | IC50 | 6.2 nM |
| CN[C@]1(c2ccccc2Cl)CCCCC1=O | ligand displacement |  | radioligand | IC50 | > 100000 nM |
| CNC(C)(C)C(=O)c1ccccc1 | calcium signal | agonist | fluorescence | EC50 | 590 nM |
| CC(NCc1ccccc1)C(=O)c1ccc2c(c1)OCO2 (stereo not shown) | ligand displacement |  | radioligand | Ki | < 100 nM |
| CN[C@@H](C)C(=O)c1ccccc1 | calcium signal | agonist | fluorescence | EC50 | 240 nM |
| C[C@@H](CN1CCC(Cc2ccccc2)CC1)[C@@H](O)c1ccc(O)cc1 (relative stereo) | ligand displacement |  | radioligand | Ki | 6000 nM |
| Fc1ccccc1C(Cc1ccccc1)N1CCCC1 (stereo not shown) | ligand displacement |  | radioligand | Ki | 327 nM |
| CNc1nc2cc(OCCCCN3CCN(c4cccc(Cl)c4Cl)CC3)ccc2s1 | ligand displacement |  | radioligand | Ki | 2800 nM |
| NCCc1ccc(Oc2ccc(O)cc2)c(I)c1 | ligand displacement |  | radioligand | IC50 | 800 nM |
